{"data": "Results collected from several papers", "CDK7": "Cyclin-dependent kinase 7 (CDK7, Homo sapiens, UniProt P50613)"}
{"Compound": "C=CC(=O)N1CCC[C@@H](n2nc(-c3ccc(Oc4ccccc4)cc3)c3c(N)ncnc32)C1", "target": "CDK7", "observed": "enzyme activity", "action": "inhibitor", "concentration": "1 µM", "endpoint": "inhibition", "value": "28%"}
{"Compound": "CCCCC(=O)Nc1ccc(-c2ccc3ncn(CCC)c(=O)c3c2)cn1", "target": "CDK7", "observed": "binding", "method": "competition with immobilised ligand", "concentration": "0.5 µM", "endpoint": "remaining binding", "value": "83%"}
{"Compound": "C1=C/COCc2cc(ccc2OCCN2CCCC2)Nc2nccc(n2)-c2cccc(c2)COC/1", "target": "CDK7", "observed": "binding", "concentration": "0.1 µM", "endpoint": "remaining binding", "value": "21%"}
{"Compound": "CNS(=O)(=O)c1ccc(Nc2ncc(C(F)(F)F)c(N3CCC[C@](C)(O)C3)n2)c(C)c1", "target": "CDK7", "observed": "binding", "method": "competition with immobilised ligand", "concentration": "1 µM", "endpoint": "remaining binding", "value": "83%"}
{"Compound": "C=CC(=O)N1CCC([C@@H]2CCNc3c(C(N)=O)c(-c4ccc(Oc5ccccc5)cc4)nn32)CC1", "target": "CDK7", "observed": "enzyme activity", "action": "inhibitor", "concentration": "1 µM", "endpoint": "inhibition", "value": "21%"}
{"Compound": "Cc1ccc(NC(=O)c2ccnc(C(F)(F)F)c2)cc1-c1cc(OCCO)nc(N2CCOCC2)c1", "target": "CDK7", "observed": "binding", "method": "competition with immobilised ligand", "concentration": "1 µM", "endpoint": "remaining binding", "value": "98%"}
{"Compound": "COc1ccc2oc(-c3ccc4nc(N)oc4c3)c/c(=N\\c3ccccc3NC(=O)CCN)c2c1", "target": "CDK7", "observed": "binding", "concentration": "1 µM", "endpoint": "remaining binding", "value": "97%"}
{"Compound": "CC(C)S(=O)(=O)c1ccc2nccc(Nc3ccc4sc(C5CCCC5)nc4c3)c2c1", "target": "Cyclin-dependent kinase 7, with cyclin H (CDK7, Homo sapiens, UniProt P50613)", "observed": "enzyme activity", "action": "inhibitor", "concentration": "1 µM", "endpoint": "activity vs control", "value": "106%"}
{"Compound": "CN1CCN(C(=O)c2ccc(NC(=O)Nc3ccc(N(C)c4ccnc(Nc5ccc(CS(C)(=O)=O)cc5)n4)cc3)cc2)CC1", "target": "CDK7", "observed": "binding", "method": "competition with immobilised ligand", "concentration": "1 µM", "endpoint": "remaining binding", "value": "61%"}
{"Compound": "N#Cc1ccc(NC(=O)Nc2ccccc2)cc1", "target": "CDK7", "observed": "cell-free assay", "method": "competition with immobilised ligand", "concentration": "25 µM", "endpoint": "remaining binding", "value": "94%"}
{"Compound": "C[C@]1(O)CCCN(c2nc(Nc3ccc(S(=O)(=O)N[C@H]4CC[C@H](CN5CCN(c6ccc(C7CCC(=O)NC7=O)cc6F)CC5)CC4)cc3Cl)ncc2C(F)(F)F)C1 (some centres unmarked)", "target": "CDK7", "observed": "binding", "method": "competition with immobilised ligand", "concentration": "1 µM", "endpoint": "remaining binding", "value": "100%"}
